Experiments:
[1] = target: T1, C-C chemokine receptor type 1 (Homo sapiens, UniProt P32246); assay: Displacement of [125I]-MIP1-alpha from human recombinant CCR1 expressed in HEK293 cells after 4 hrs by SPA; format: cell-based
T1 sequence (P32246 whole entry): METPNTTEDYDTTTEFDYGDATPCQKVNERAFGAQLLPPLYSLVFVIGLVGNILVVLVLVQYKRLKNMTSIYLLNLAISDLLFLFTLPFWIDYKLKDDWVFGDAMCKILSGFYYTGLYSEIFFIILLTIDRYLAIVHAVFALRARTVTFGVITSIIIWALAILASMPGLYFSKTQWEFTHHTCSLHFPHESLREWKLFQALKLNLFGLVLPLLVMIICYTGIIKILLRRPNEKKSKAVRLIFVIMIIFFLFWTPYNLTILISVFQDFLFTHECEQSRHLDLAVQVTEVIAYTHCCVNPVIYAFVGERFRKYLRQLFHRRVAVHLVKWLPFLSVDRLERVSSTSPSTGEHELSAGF
Method in brief: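 This was a SPA binding assay on membranes from HEK293 cells stably expressing human CCR1 from an episomal vector. Buffer was 130 mM NaCl, 5 mM KCl, 1 mM MnCl2, 50 mM Tris-HCl pH 7.4, 0.1% BSA, with SPA beads at 10 mg/ml. Compound dilutions were added, then [125I]-MIP1a at 0.1 nM final. Plates were spun 2 min, incubated 4 h, then scintillation-counted.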

[2] = Metabolic stability in human liver microsomes assessed as compound remaining at 1 uM after 30 mins; format: ADME, Microsome; conditions: read-out: Stability
Method in brief: (§1)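 Rat or human liver microsomes (300 nM cytochrome P450) were incubated in phosphate buffer pH 7.4 with test compound and 1 mM NADPH for 30 min at 37 °C. Reactions were stopped with acetonitrile and centrifuged. Samples were analyzed by LC/MS as percent parent remaining at 30 min.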

[3] = Metabolic stability in rat liver microsomes assessed as compound remaining at 1 uM after 30 mins; format: ADME, Microsome; conditions: read-out: Stability; method in brief: as §1
[4] = test system: Rattus norvegicus; assay: (§2) AUC (0 to infinity) in Sprague-Dawley rat at 5 mg/kg, po; format: ADME, organism-based, Plasma; set-up: time infinity, dose 5 mg/kg, route oral; conditions: in vivo
Method in brief: (§3)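 Male Sprague-Dawley rats (3–4) were gavaged at 5 mg/kg in 0.5% methyl cellulose, either singly or in a cassette. Serial arterial-cannula blood was drawn up to 6 or 24 h. Parent compound was measured in plasma by LC/MS/MS after protein precipitation. Parameters came from non-compartmental analysis.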

[5] = Half life in Sprague-Dawley rat plasma at 5 mg/kg, po; format: ADME, organism-based; set-up: dose 5 mg/kg, route oral; method in brief: as §3
[6] = Oral bioavailability in Sprague-Dawley rat plasma at 5 mg/kg; format: ADME, organism-based
Method in brief: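 Male Sprague-Dawley rats (3–4) received an oral gavage of 5 mg/kg in 0.5% methyl cellulose and, separately, 1 mg/kg intravenously via an indwelling catheter. Serial arterial blood was collected. Plasma parent compound was measured by LC/MS/MS after protein precipitation. Bioavailability came from non-compartmental analysis.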

[7] = Tmax in Sprague-Dawley rat plasma at 5 mg/kg, po; format: ADME, organism-based; set-up: dose 5 mg/kg, route oral; method in brief: as §3
[8] = Cmax in Sprague-Dawley rat plasma at 5 mg/kg, po; format: ADME, organism-based; set-up: dose 5 mg/kg, route oral; method in brief: as §3
[9] = target: Cytochrome P450 3A4 (Homo sapiens, UniProt P08684); assay: Inhibition of human recombinant CYP3A4 at < 10 uM; format: ADME; conditions: recombinant enzyme
Chain of Cytochrome P450 3A4 (P08684 whole entry): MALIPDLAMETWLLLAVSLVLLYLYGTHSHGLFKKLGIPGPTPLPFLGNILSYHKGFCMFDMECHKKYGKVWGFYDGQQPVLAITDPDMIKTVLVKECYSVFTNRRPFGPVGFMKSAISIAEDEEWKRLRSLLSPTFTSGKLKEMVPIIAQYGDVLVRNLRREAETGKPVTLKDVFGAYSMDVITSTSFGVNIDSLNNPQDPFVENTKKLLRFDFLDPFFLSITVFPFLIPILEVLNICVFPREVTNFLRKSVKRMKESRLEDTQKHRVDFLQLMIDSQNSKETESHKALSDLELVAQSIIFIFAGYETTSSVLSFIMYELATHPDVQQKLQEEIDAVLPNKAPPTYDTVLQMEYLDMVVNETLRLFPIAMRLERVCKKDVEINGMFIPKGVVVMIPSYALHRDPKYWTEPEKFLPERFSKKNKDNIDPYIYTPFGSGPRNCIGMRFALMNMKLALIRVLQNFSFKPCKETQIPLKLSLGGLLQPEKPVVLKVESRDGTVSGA
Method in brief: (§4)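 Each human recombinant CYP isoenzyme (1A2, 2C9, 2C19, 2D6, 3A4) was run with its own fluorogenic substrate, with test compound up to […]. Fluorescence was read after a defined reaction time. Percent inhibition was fitted against log concentration to give IC50.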

[10] = target: Cytochrome P450 2D6 (Homo sapiens, UniProt P10635); assay: Inhibition of human recombinant CYP2D6 at < 10 uM; format: ADME; conditions: recombinant enzyme; method in brief: as §4
Chain of Cytochrome P450 2D6 (P10635 whole entry): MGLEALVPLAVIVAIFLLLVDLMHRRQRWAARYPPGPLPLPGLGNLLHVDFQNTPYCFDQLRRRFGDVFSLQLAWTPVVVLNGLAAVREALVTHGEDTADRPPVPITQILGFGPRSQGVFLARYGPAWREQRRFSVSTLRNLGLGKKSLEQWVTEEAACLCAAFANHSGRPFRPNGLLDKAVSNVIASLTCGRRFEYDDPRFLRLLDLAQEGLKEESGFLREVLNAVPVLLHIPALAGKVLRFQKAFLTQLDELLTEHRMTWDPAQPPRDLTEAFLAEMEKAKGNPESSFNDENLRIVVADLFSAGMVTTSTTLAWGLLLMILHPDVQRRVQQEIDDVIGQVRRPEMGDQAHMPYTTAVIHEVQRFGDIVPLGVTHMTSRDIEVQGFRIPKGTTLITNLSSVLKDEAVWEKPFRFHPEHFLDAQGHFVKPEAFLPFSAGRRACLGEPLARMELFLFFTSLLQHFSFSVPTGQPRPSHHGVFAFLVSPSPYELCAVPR

[11] = target: Cytochrome P450 2C9 (Homo sapiens, UniProt P11712); assay: Inhibition of human recombinant CYP2C9 at < 10 uM; format: ADME; conditions: recombinant enzyme; method in brief: as §4
Chain of Cytochrome P450 2C9 (P11712 whole entry): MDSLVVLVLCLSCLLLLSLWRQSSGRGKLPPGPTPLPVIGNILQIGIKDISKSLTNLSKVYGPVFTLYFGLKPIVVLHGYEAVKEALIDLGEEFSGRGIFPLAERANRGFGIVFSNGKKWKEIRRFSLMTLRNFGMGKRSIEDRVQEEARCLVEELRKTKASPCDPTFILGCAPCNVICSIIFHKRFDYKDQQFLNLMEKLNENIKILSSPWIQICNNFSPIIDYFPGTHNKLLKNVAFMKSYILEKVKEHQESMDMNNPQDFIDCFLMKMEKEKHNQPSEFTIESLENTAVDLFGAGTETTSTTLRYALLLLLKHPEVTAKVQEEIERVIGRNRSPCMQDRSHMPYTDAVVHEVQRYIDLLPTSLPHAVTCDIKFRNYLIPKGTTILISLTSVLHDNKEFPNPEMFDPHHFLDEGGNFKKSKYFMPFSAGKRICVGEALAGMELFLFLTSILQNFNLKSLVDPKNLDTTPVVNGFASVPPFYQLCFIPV

[12] = target: T2, Cytochrome P450 1A2 (Homo sapiens, UniProt P05177); assay: Inhibition of human recombinant CYP1A2 at < 10 uM; format: ADME; conditions: recombinant enzyme; method in brief: as §4
T2 sequence (P05177 whole entry): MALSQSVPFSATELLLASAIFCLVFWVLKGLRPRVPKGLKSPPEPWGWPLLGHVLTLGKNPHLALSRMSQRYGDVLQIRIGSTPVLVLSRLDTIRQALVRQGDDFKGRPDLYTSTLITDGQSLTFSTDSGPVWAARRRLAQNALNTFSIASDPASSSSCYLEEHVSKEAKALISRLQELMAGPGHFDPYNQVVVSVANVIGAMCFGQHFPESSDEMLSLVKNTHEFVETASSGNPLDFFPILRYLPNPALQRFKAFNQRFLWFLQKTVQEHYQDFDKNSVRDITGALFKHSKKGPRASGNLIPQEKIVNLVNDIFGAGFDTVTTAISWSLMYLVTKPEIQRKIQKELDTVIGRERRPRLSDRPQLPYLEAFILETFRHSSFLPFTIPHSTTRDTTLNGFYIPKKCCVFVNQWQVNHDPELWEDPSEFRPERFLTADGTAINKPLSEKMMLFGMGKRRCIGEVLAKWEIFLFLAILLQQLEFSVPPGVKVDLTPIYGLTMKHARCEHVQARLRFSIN

[13] = target: Cytochrome P450 2C19 (Homo sapiens, UniProt P33261); assay: Inhibition of human recombinant CYP2C19 at < 10 uM; format: ADME; conditions: recombinant enzyme; method in brief: as §4
Chain of Cytochrome P450 2C19 (P33261 whole entry): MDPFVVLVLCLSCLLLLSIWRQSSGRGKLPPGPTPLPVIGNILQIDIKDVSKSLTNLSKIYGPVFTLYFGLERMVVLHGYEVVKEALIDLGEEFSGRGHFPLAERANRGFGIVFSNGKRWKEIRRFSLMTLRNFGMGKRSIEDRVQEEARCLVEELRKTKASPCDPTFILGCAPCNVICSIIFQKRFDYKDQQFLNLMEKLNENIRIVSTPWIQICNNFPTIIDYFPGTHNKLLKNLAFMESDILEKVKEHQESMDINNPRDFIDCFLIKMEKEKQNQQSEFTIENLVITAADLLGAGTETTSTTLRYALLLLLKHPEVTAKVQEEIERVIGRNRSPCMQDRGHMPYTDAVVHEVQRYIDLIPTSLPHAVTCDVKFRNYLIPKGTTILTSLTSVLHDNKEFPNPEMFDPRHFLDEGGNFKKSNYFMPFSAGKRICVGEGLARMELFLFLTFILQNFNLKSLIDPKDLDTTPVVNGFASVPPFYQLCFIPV

[14] = as §2; format: ADME, organism-based, Plasma; set-up: time infinity, dose 5 mg/kg, route oral; conditions: Sprague-Dawley, plasma; method in brief: as §3
[15] = Antagonist activity at CCR1 in human THP1 cells assessed as inhibition of CCL3-induced chemotaxis after 3 hrs; conditions: thp-1

SMILES | IC50 [1] | remaining at 0.5 h, 1 µM [2] | remaining at 0.5 h, 1 µM [3] | AUC(0-inf) [14] | also measured
Cc1nnc([C@H]2CCCN2C(=O)Nc2ccc(C(F)(F)F)cc2)n1Cc1ccc(Cl)cc1 | 69 nM | 100% | 87% |  | AUC [4]: 7649 ng·h/mL; half-life [5]: 3.8 h; bioavailability [6]: 26%; Tmax [7]: 1.1 h; Cmax [8]: 1120 ng/mL; inhibition (INH) [9]: Not Active; inhibition (INH) [10]: Not Active; inhibition (INH) [11]: Not Active; inhibition (INH) [12]: Not Active; inhibition (INH) [13]: Not Active
O=C(Nc1ccc(C(F)(F)F)cc1)N1CCC[C@@H]1c1ncnn1Cc1ccc(Cl)cc1 | 32 nM | 61% | 81% | 4460 ng·h/mL | 
CN(Cc1ccc(Cl)cc1)C(=O)[C@H]1CCCN1C(=O)Nc1ccc(C(F)(F)F)cc1 |  |  |  |  | IC50 [15]: 22 nM
Cc1nc([C@H]2CCCN2C(=O)Nc2ccc(C(F)(F)F)cc2)n(Cc2ccc(Cl)cc2)n1 | 810 nM |  |  |  | 

The remaining compounds from weak to strong by IC50 [1], led by results:

IC50 [1] | remaining at 0.5 h, 1 µM [2] | remaining at 0.5 h, 1 µM [3] | AUC(0-inf) [14] | SMILES | also measured
65 nM | 39% | 55% | 100 ng·h/mL | O=C(Nc1ccc(C(F)(F)F)cc1)N1CCCC1c1nccn1Cc1ccc(Cl)cc1 (stereo not given) | 
20 nM | 59% | 25% |  | O=C(Nc1ccc(C(F)(F)F)cc1)N1CCC[C@@H]1c1nnnn1Cc1ccc(Cl)cc1 | 
17 nM | 52% | 41% | 657 ng·h/mL | O=C(Nc1ccc(C(F)(F)F)cc1)N1CCC[C@@H]1c1nncn1Cc1ccc(Cl)cc1 | 
